Test results published in ChEMBL document CHEMBL1154150, “Synthesis and anticonvulsant activity of some new bishydrazones derived from 3,4-dipropyloxythiophene” (Eur J Med Chem, 2009).
The source made the active and inactive calls. No cut-off for these calls is given here.

Columns and labels:
Mus musculus [1] = assay: Neurotoxicity in CF1 mouse at 100 mg/kg, ip after 4 hrs by rotarod test; type: toxicity, organism-based; parameters: dose 100 mg/kg, route intraperitoneal; settings: in vivo
Method in brief: (§1)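 Rotorod neurotoxicity in male CF-1 mice (18–25 g) after i.p. compound in 0.5% methyl cellulose/water or PEG 200 at 30, 100 or 300 mg/kg; reported as number showing toxicity/number tested.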

Mus musculus [2] = assay: Anticonvulsant activity in CF1 mouse assessed as protection against maximal electroshock-induced seizures at 30 mg/kg, ip after 4 hrs; type: functional, organism-based; parameters: dose 30 mg/kg
Method in brief: (§2)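 Male CF-1 albino mice (18–25 g), dosed i.p. at 30, 100 or 300 mg/kg in 0.5% methyl cellulose/water or PEG 200 (0.01 ml/g); tested at intervals after dosing; protection = abolition of hind limb tonic extensor component of MES seizure; scored as protected/tested.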

Mus musculus [3] = assay: Anticonvulsant activity in CF1 mouse assessed as protection against subcutaneous metrazole-induced seizures at 30 mg/kg, ip after 4 hrs; type: functional, organism-based; parameters: dose 30 mg/kg
Mus musculus [4] = assay: Anticonvulsant activity in CF1 mouse assessed as protection against maximal electroshock-induced seizures at 100 mg/kg, ip after 0.5 hrs; type: functional, organism-based; parameters: dose 100 mg/kg; method in brief: as §2
Mus musculus [5] = assay: Anticonvulsant activity in CF1 mouse assessed as protection against 6 Hz electric shock-induced seizures at 100 mg/kg, ip after 0.5 hrs; type: functional, organism-based; parameters: dose 100 mg/kg
Method in brief: (§3)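 Male CF-1 albino mice (18–25 g), compound suspended in 0.5% methyl cellulose/water or PEG 200, given i.p.; four mice per time point (0.25, 0.5, 1.0, 2.0, 4 h) challenged via corneal electrodes at 6 Hz, 32 mA for 3 s, current eliciting psychomotor seizure in 97% of animals; reported as protected/tested.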

Mus musculus [6] = assay: Anticonvulsant activity in CF1 mouse assessed as protection against 6 Hz electric shock-induced seizures at 100 mg/kg, ip after 2 hrs; type: functional, organism-based; parameters: dose 100 mg/kg; method in brief: as §3
Mus musculus [7] = assay: Anticonvulsant activity in CF1 mouse assessed as protection against maximal electroshock-induced seizures at 300 mg/kg, ip after 0.5 hrs; type: functional, organism-based; parameters: dose 300 mg/kg; method in brief: as §2
Mus musculus [8] = assay: Neurotoxicity in CF1 mouse at 30 mg/kg, ip after 0.5 hrs by rotarod test; type: toxicity, organism-based; parameters: dose 30 mg/kg, route intraperitoneal; settings: in vivo; method in brief: as §1
Mus musculus [9] = assay: Anticonvulsant activity in CF1 mouse assessed as protection against subcutaneous metrazole-induced seizures at 100 mg/kg, ip after 0.5 hrs; type: functional, organism-based; parameters: dose 100 mg/kg
Mus musculus [10] = assay: Anticonvulsant activity in CF1 mouse assessed as protection against maximal electroshock-induced seizures at 100 mg/kg, ip after 4 hrs; type: functional, organism-based; parameters: dose 100 mg/kg; method in brief: as §2
Mus musculus [11] = assay: Anticonvulsant activity in CF1 mouse assessed as protection against subcutaneous metrazole-induced seizures at 300 mg/kg, ip after 4 hrs; type: functional, organism-based; parameters: dose 300 mg/kg
Mus musculus [12] = assay: Anticonvulsant activity in CF1 mouse assessed as protection against 6 Hz electric shock-induced seizures at 100 mg/kg, ip after 1 hr; type: functional, organism-based; parameters: dose 100 mg/kg; method in brief: as §3
Mus musculus [13] = assay: Anticonvulsant activity in CF1 mouse assessed as protection against subcutaneous metrazole-induced seizures at 300 mg/kg, ip after 0.5 hrs; type: functional, organism-based; parameters: dose 300 mg/kg
Mus musculus [14] = assay: Neurotoxicity in CF1 mouse at 30 mg/kg, ip after 4 hrs by rotarod test; type: toxicity, organism-based; parameters: dose 30 mg/kg, route intraperitoneal; settings: in vivo; method in brief: as §1
Mus musculus [15] = assay: Neurotoxicity in CF1 mouse at 100 mg/kg, ip after 0.5 hrs by rotarod test; type: toxicity, organism-based; parameters: dose 100 mg/kg, route intraperitoneal; settings: in vivo; method in brief: as §1
Mus musculus [16] = assay: Neurotoxicity in CF1 mouse at 300 mg/kg, ip after 0.5 hrs by rotarod test; type: toxicity, organism-based; parameters: dose 300 mg/kg, route intraperitoneal; settings: in vivo; method in brief: as §1
Mus musculus [17] = assay: Neurotoxicity in CF1 mouse at 300 mg/kg, ip after 4 hrs by rotarod test; type: toxicity, organism-based; parameters: dose 300 mg/kg, route intraperitoneal; settings: in vivo; method in brief: as §1
Mus musculus [18] = assay: Anticonvulsant activity in CF1 mouse assessed as protection against 6 Hz electric shock-induced seizures at 100 mg/kg, ip after 0.25 hrs; type: functional, organism-based; parameters: dose 100 mg/kg; method in brief: as §3
Mus musculus [19] = assay: Anticonvulsant activity in CF1 mouse assessed as protection against 6 Hz electric shock-induced seizures at 100 mg/kg, ip after 4 hrs; type: functional, organism-based; parameters: dose 100 mg/kg; method in brief: as §3
Mus musculus [20] = assay: Anticonvulsant activity in CF1 mouse assessed as protection against subcutaneous metrazole-induced seizures at 30 mg/kg, ip after 0.5 hrs; type: functional, organism-based; parameters: dose 30 mg/kg
Mus musculus [21] = assay: Anticonvulsant activity in CF1 mouse assessed as protection against subcutaneous metrazole-induced seizures at 100 mg/kg, ip after 4 hrs; type: functional, organism-based; parameters: dose 100 mg/kg
Mus musculus [22] = assay: Anticonvulsant activity in CF1 mouse assessed as protection against maximal electroshock-induced seizures at 30 mg/kg, ip after 0.5 hrs; type: functional, organism-based; parameters: dose 30 mg/kg; method in brief: as §2
Mus musculus [23] = assay: Anticonvulsant activity in CF1 mouse assessed as protection against maximal electroshock-induced seizures at 300 mg/kg, ip after 4 hrs; type: functional, organism-based; parameters: dose 300 mg/kg; method in brief: as §2

| Compound | Activity (Mus musculus [1]) | Activity (Mus musculus [2]) | Activity (Mus musculus [3]) | Activity (Mus musculus [4]) | Activity (Mus musculus [6]) | Activity (Mus musculus [7]) | Activity (Mus musculus [8]) | Activity (Mus musculus [9]) | Activity (Mus musculus [10]) | Activity (Mus musculus [11]) | Activity (Mus musculus [13]) | Activity (Mus musculus [14]) | Activity (Mus musculus [15]) | Activity (Mus musculus [16]) | Activity (Mus musculus [17]) | Activity (Mus musculus [18]) | Activity (Mus musculus [19]) | Activity (Mus musculus [20]) | Activity (Mus musculus [21]) | Activity (Mus musculus [22]) | also measured |
| --- | --- | --- | --- | --- | --- | --- | --- | --- | --- | --- | --- | --- | --- | --- | --- | --- | --- | --- | --- | --- | --- |
| CCCOc1c(C(=O)NN=C2CCCCC2)sc(C(=O)NN=C2CCCCC2)c1OCCC | Non-toxic | inactive | inactive | inactive | inactive | inactive | Non-toxic | inactive | inactive | inactive | inactive | Non-toxic | Non-toxic | Non-toxic | Non-toxic | inactive | inactive | inactive | inactive | inactive | Activity (Mus musculus [5]): inactive; Activity (Mus musculus [12]): inactive |
| CCCOc1c(C(=O)N/N=C\c2ccc3c(c2)Cc2ccccc2-3)sc(C(=O)N/N=C/c2ccc3c(c2)Cc2ccccc2-3)c1OCCC | Non-toxic | inactive | inactive | inactive | – | inactive | Non-toxic | – | inactive | inactive | inactive | Non-toxic | – | Toxic | Toxic | inactive | inactive | inactive | inactive | inactive | Activity (Mus musculus [23]): inactive |
| CCCOc1c(C(=O)N/N=C(\C)c2cccs2)sc(C(=O)N/N=C(\C)c2cccs2)c1OCCC | Non-toxic | inactive | inactive | inactive | – | inactive | Non-toxic | inactive | inactive | – | inactive | Non-toxic | Non-toxic | Non-toxic | Non-toxic | inactive | – | inactive | inactive | inactive | – |
| CCCOc1c(C(=O)NN=C2CCCCCC2)sc(C(=O)NN=C2CCCCCC2)c1OCCC | Non-toxic | inactive | inactive | inactive | inactive | inactive | Non-toxic | inactive | inactive | inactive | inactive | Non-toxic | Non-toxic | Non-toxic | Non-toxic | inactive | inactive | inactive | inactive | inactive | Activity (Mus musculus [12]): inactive |
| CCCOc1c(C(=O)N/N=C\c2c[nH]c3ccccc23)sc(C(=O)N/N=C/c2c[nH]c3ccccc23)c1OCCC | Non-toxic | inactive | inactive | inactive | inactive | inactive | Non-toxic | – | inactive | inactive | inactive | Non-toxic | Toxic | Toxic | Non-toxic | inactive | inactive | inactive | inactive | inactive | Activity (Mus musculus [23]): inactive |
| CCCOc1c(C(=O)N/N=C\c2cc(OC)c(OC)c(OC)c2)sc(C(=O)N/N=C/c2cc(OC)c(OC)c(OC)c2)c1OCCC | Non-toxic | inactive | inactive | inactive | – | inactive | Non-toxic | – | inactive | inactive | inactive | Non-toxic | Non-toxic | Non-toxic | Non-toxic | inactive | inactive | inactive | inactive | inactive | Activity (Mus musculus [5]): inactive; Activity (Mus musculus [23]): inactive |
| CCCOc1c(C(=O)N/N=C\c2ccccc2)sc(C(=O)N/N=C/c2ccccc2)c1OCCC | Non-toxic | inactive | inactive | inactive | inactive | inactive | Non-toxic | inactive | inactive | – | inactive | Non-toxic | Non-toxic | Non-toxic | Non-toxic | inactive | inactive | inactive | inactive | inactive | Activity (Mus musculus [23]): inactive |
